In brackets after ≈: the same amount, converted by molar mass.
Columns and labels:
[1] = target: T1, Epidermal growth factor receptor (Homo sapiens, UniProt P00533); assay: Inhibit of phosphorylation of a tyrosine/glutamic acid copolymer by epidermal growth factor receptor prepared from human A431 carcinoma cell vesicles by immunoaffinity chromatography.
[2] = Aqueous solubility ([…] degree C); assay type: physicochemical; conditions: for solubility: water, read-out: S; for S: buffer
[3] = target: T1, Epidermal growth factor receptor; assay: Inhibition of autophosphorylation of epidermal growth factor receptor in A431 cells in culture
Mus musculus [4] = assay: Weight change of EGFR tumor bearing mice at 38 mg/kg ip dose, days 1-15 administration; assay type: functional; conditions: route intraperitoneal
Mus musculus [5] = assay: Difference in days for treated (T) and control (C) EGFR tumor fragments to reach 750 mg in mice at 400 mg/kg peroral dose, administration days 1-15; assay type: functional; conditions: route oral
Mus musculus [6] = assay: Difference in days for treated (T) and control (C) EGFR tumor fragments to reach 750 mg in mice at 38 mg/kg ip dose, administration days 1-15; assay type: functional; conditions: route intraperitoneal
A-431 [7] = assay: Ratio of treated and control A431 median tumor mass*100% in mice at 75 mg/kg dose
MCF7 [8] = assay: Weight change in MCF-7 tumor bearing mice at 50 mg/kg ip dose, days 1-15 administration; assay type: functional, organism-based; set-up: dose 50 mg/kg
MCF7 [9] = assay: Difference in days for treated (T) and control (C) MCF-7 tumor fragments to reach 750 mg in mice at 25 mg/kg ip dose, administration days 1-15; assay type: functional; conditions: route intraperitoneal
SK-OV-3 [10] = assay: Weight change in SKOV-3 tumor bearing mice at 30 mg/kg ip dose, days 10-14,17-21,24-28 administration; assay type: functional; conditions: route intraperitoneal
Mus musculus [11] = assay: Ratio of treated and control EGFR median tumor mass*100% in mice at 400 mg/kg peroral dose, days 1-15 administration; assay type: functional; conditions: route oral
Procedure, shortened: (§1)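 Nude mice (NCr nu/nu, 18-22 g) were randomized and implanted sc with tumor fragments in the right axilla on day 0. Tumor lines were A431 epidermoid, NIH 3T3 fibroblasts transfected with human EGFR, and MCF-7 breast. Dosing was ip or oral, by average cage weight, with 6 mice/dose group. Vehicle was 6% dimethylacetamide/94% 50 mM sodium lactate pH 4.0 (suspension), or isethionate salt in water.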

A-431 [12] = assay: Weight change in A431 tumor bearing mice at 75 mg/kg ip dose, days 7-21 administration; assay type: functional; conditions: route intraperitoneal
[13] = target: Receptor tyrosine-protein kinase erbB-2 (Homo sapiens, UniProt P04626); assay: Inhibition of heregulin-dependent autophosphorylation of ErbB2 receptor in MDA-MB-453 cells; assay type: functional, cell-based
Receptor tyrosine-protein kinase erbB-2, sequence (P04626 whole entry): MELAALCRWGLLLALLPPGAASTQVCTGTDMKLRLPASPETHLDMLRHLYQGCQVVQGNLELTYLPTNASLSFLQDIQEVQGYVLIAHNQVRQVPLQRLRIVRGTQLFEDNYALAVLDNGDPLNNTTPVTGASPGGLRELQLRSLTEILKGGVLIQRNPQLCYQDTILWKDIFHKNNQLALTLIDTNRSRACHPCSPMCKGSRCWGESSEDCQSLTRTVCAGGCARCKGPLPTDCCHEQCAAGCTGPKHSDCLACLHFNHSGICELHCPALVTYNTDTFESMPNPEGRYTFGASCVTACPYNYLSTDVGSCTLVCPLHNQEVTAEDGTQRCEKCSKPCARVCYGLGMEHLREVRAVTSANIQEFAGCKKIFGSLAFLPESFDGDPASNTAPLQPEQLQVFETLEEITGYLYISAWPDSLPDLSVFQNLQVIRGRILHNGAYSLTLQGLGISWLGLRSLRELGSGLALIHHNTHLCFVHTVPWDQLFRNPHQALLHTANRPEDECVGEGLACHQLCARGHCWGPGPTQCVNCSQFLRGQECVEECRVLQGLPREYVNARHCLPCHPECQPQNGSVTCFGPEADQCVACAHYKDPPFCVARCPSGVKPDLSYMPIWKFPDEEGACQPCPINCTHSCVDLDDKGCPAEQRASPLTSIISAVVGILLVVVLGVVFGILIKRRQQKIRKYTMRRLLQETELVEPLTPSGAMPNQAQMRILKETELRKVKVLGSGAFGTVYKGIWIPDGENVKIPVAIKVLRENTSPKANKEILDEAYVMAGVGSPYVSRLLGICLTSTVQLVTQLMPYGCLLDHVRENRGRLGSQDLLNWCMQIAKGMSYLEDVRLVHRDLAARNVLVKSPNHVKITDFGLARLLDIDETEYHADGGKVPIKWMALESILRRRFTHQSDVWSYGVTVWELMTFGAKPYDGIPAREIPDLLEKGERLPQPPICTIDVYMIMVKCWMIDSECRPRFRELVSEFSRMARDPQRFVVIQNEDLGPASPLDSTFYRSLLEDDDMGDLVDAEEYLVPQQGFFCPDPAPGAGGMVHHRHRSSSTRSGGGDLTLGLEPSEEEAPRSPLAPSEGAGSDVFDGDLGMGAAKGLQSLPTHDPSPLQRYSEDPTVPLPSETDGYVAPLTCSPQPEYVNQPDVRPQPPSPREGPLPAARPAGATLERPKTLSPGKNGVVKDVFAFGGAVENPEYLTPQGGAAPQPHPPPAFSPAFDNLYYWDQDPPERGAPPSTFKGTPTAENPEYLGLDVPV

Mus musculus [14] = assay: Net reduction in EGFR tumor burden between the first and last treatments in mice at 38 mg/kg ip dose, days 1-15 administration; assay type: functional; conditions: route intraperitoneal; procedure, shortened: as §1
MCF7 [15] = assay: Weight change in MCF-7 tumor bearing mice at 25 mg/kg ip dose, days 1-15 administration; assay type: functional; conditions: route intraperitoneal
MCF7 [16] = assay: Difference in days for treated (T) and control (C) MCF-7 tumor fragments to reach 750 mg in mice at 50 mg/kg ip dose, administration days 1-15; assay type: functional; conditions: route intraperitoneal
[17] = target: T1, Epidermal growth factor receptor; assay: Inhibition of EGF-dependent autophosphorylation of EGF-R in A431 cells
Mus musculus [18] = assay: Weight change of EGFR tumor bearing mice at 400 mg/kg peroral dose, days 1-15 administration; assay type: functional
A-431 [19] = assay: Difference in days for treated (T) and control (C) A431 tumors to reach 750 mg in mice at 75 mg/kg ip dose, days 7-21 administration; assay type: functional; conditions: route intraperitoneal; procedure, shortened: as §1
A-431 [20] = assay: Weight change in A431 tumor bearing mice at 100 mg/kg peroral dose, days 7-21 administration; assay type: functional; conditions: route oral
SK-OV-3 [21] = assay: Ratio of treated and control SKOV-3 median tumor mass*100% in mice at 30 mg/kg ip dose, days 10-14,17-21,24-28 administration; assay type: functional; conditions: route intraperitoneal
MCF7 [22] = assay: Net reduction in MCF-7 tumor burden between the first and last treatments in mice at 25 mg/kg ip dose, days 1-15 administration; assay type: functional; conditions: route intraperitoneal
Procedure, shortened: (§2)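 NCr nu/nu nude mice (18-22 g) were randomized and implanted sc with A431 epidermoid, human-EGFR-transfected NIH 3T3 fibroblast, or MCF-7 breast tumor fragments in the right axilla on day 0. Dosing was ip or oral, by average cage weight, with 6 mice per dose group. Log net cell kill is the net reduction in tumor burden between the first and last treatments.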

Mus musculus [23] = assay: Net reduction in EGFR tumor burden between the first and last treatments in mice at 400 mg/kg peroral dose, days 1-15 administration; assay type: functional; conditions: route oral; procedure, shortened: as §2
A-431 [24] = assay: Ratio of treated and control A431 median tumor mass*100% in mice at 100 mg/kg peroral dose, days 7-21 administration; assay type: functional; conditions: route oral; procedure, shortened: as §1
Mus musculus [25] = assay: Ratio of treated and control EGFR median tumor mass*100% in mice at 38 mg/kg ip dose, days 1-15 administration; assay type: functional; conditions: route intraperitoneal; procedure, shortened: as §1
SK-OV-3 [26] = assay: Difference in days for treated (T) and control (C) SKOV-3 tumor fragments to reach 750 mg in mice at 30 mg/kg ip dose, administration days 10-14,17-21,24-28; assay type: functional; conditions: route intraperitoneal
A-431 [27] = assay: Difference in days for treated (T) and control (C) A431 tumor fragments to reach 750 mg in mice at 100 mg/kg peroral dose, administration days 7-21; assay type: functional; conditions: route oral
MCF7 [28] = assay: Ratio of treated and control MCF-7 median tumor mass*100% in mice at 25 mg/kg ip dose, days 1-15 administration; assay type: functional; conditions: route intraperitoneal; procedure, shortened: as §1
MCF7 [29] = assay: Ratio of treated and control MCF-7 median tumor mass*100% in mice at 50 mg/kg ip dose, days 1-15 administration; assay type: functional; conditions: route intraperitoneal; procedure, shortened: as §1

T1 sequence (P00533 whole entry): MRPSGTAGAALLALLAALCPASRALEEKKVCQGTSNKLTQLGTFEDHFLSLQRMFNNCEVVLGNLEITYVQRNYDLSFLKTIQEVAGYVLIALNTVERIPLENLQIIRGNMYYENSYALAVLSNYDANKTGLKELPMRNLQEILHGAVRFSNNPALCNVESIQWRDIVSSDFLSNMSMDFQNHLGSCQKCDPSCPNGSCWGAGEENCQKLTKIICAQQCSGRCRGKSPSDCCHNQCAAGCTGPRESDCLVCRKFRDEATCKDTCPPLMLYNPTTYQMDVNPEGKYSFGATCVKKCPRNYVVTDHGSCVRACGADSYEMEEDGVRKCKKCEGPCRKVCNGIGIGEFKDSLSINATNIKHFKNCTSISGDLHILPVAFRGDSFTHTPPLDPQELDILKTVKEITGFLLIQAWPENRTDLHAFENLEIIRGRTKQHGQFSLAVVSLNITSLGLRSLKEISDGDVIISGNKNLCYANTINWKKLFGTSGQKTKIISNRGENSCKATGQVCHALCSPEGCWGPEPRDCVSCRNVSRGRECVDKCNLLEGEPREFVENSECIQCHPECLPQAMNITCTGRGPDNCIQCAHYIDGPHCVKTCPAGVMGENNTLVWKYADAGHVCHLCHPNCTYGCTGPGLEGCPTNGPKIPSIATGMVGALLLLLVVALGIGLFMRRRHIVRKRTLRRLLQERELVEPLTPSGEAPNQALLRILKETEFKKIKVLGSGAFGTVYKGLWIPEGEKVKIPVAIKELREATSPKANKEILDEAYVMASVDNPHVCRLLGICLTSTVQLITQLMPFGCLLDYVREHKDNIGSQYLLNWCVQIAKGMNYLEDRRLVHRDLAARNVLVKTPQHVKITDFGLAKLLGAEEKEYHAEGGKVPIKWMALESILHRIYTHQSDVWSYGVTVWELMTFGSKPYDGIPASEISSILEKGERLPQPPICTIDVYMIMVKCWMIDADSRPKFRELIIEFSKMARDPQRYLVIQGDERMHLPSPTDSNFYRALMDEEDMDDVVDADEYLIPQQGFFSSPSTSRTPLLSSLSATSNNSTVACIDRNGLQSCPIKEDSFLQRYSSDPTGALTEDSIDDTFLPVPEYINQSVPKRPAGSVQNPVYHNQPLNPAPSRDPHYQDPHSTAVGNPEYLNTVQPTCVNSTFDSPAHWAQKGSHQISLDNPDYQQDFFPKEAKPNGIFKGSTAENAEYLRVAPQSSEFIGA

With `CNc1cc2c(Nc3cccc(C(F)(F)F)c3)ncnc2cn1` the IC50 [1] was 1.1 nM.

`CN(CC(=O)O)c1cc2c(Nc3cccc(Br)c3)ncnc2cn1` gave an IC50 [1] of 0.44 nM and a solubility [2] of 44000 µM (≈ 17100 µg/mL).

For `Cc1cccc(Nc2ncnc3cnc(NCCCN4CCOCC4)cc23)c1`, the IC50 [1] was 1.8 nM and the S [2] was > 35 mM.

In the case of `O=C(O)CNc1cc2c(Nc3cccc(Br)c3)ncnc2cn1`, the IC50 [1] is reported as 0.28 nM and the solubility [2] is reported as 5000 µM (≈ 1870 µg/mL).

For `Cc1cccc(Nc2ncnc3cnc(NCCN4CCOCC4)cc23)c1`, the S [2] was > 40 mM.

In the case of `CN(CC(O)CO)c1cc2c(Nc3cccc(Br)c3)ncnc2cn1` (stereo not given), the IC50 [1] is reported as 0.56 nM and the solubility [2] is reported as 180 µM (≈ 72.8 µg/mL).

`Brc1cccc(Nc2ncnc3cnc(NCCCn4ccnc4)cc23)c1` showed an IC50 [1] of 1.7 nM, a solubility [2] of 23000 µM (≈ 9760 µg/mL) and an IC50 [3] of 9.1 nM.

Work on `CNc1cc2c(Nc3cccc(Br)c3)ncnc2cn1` yielded a Weight change (Mus musculus [4]) of -0.1 g, a T-C (Mus musculus [5]) of 1.2 days and a T-C (Mus musculus [6]) of 3.7 days. For the same compound, the T/C (A-431 [7]) was 41%, the Weight change (MCF7 [8]) was “Weight gain” and the T-C (MCF7 [9]) was 11.2 days. For the same compound, the Weight change (SK-OV-3 [10]) was -1.6 g, the T/C (Mus musculus [11]) was 67% and the Weight change (A-431 [12]) was -0.8 g. It also gave an IC50 [13] of 52 nM, a log net cell kill (Mus musculus [14]) of -1 and a solubility [2] of 100 µM (≈ 33 µg/mL). It also gave a Weight change (MCF7 [15]) of -0.2 g, a T-C (MCF7 [16]) of 15.2 days and an IC50 [17] of 13 nM. For the same compound, the Weight change (Mus musculus [18]) was “Weight gain”, the T-C (A-431 [19]) was 8.4 days and the Weight change (A-431 [20]) was -1.3 g. The T/C (SK-OV-3 [21]) was 67%, the Net cell kill (MCF7 [22]) was -0.1 log10 and the Net cell kill (Mus musculus [23]) was -1.3 log10. It also gave a T/C (A-431 [24]) of 38%, a T/C (Mus musculus [25]) of 38% and a T-C (SK-OV-3 [26]) of 0.8 days. The T-C (A-431 [27]) was 16 days, the T/C (MCF7 [28]) was 14% and the T/C (MCF7 [29]) was 27%.

Compound `OCCN(CCO)CCNc1cc2c(Nc3cccc(Br)c3)ncnc2cn1` has an IC50 [1] of 0.93 nM, a solubility [2] of 36000 µM (≈ 16100 µg/mL) and an IC50 [3] of 71 nM.

In the case of `OCCNc1cc2c(Nc3cccc(Br)c3)ncnc2cn1`, the IC50 [1] is reported as 0.19 nM and the solubility [2] is reported as 20 µM (≈ 7.2 µg/mL).

With `Cc1nc(Nc2cccc(Br)c2)c2cc(NCCN3CCOCC3)ncc2n1` the IC50 [1] was 117 nM.

`Cc1cccc(Nc2ncnc3cnc(N)cc23)c1` gave an IC50 [1] of 3.1 nM and a solubility [2] of 400 µM (≈ 101 µg/mL).

In the case of `CN(CCO)c1cc2c(Nc3cccc(Br)c3)ncnc2cn1`, the IC50 [1] is reported as 0.22 nM and the solubility [2] is reported as 110 µM (≈ 41.2 µg/mL).

`CN(C)CCCNc1cc2c(Nc3cccc(Br)c3)ncnc2cn1` showed an IC50 [1] of 1.2 nM, a solubility [2] of 30000 µM (≈ 12000 µg/mL) and an IC50 [3] of 16 nM.

`CN(C)c1cc2c(Nc3cccc(Br)c3)ncnc2cn1` showed a solubility [2] of 60 µM (≈ 20.7 µg/mL).

Work on `CNc1cc2c(Nc3cccc(Cl)c3)ncnc2cn1` yielded an IC50 [1] of 0.19 nM.
